Assay outcomes deposited in PubChem BioAssay by The Scripps Research Institute Molecular Screening Center.
STAT3 act-1 – increases IL-6 driven STAT3 reporter signal | U3A cells, IL-6 STAT3-luciferase reporter, luminescence; 100% = signal with IL-6 EC80 alone | activation (% of control), % at 5.6 µM | 190,000 tested, 0.91% active | AID 871;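 active means activation above the screen-wide mean of compound activation plus 3 SD, cut at about 130% in these data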;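 further: 0% = background luminescence of wells with medium and substrate only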
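system = STAT3-luciferase reporter U3A cells | reagent = IL-6 stimulus at 33 ng/mL final | timing = 1 h compound pre-exposure, 6 h IL-6 stimulation, 37 °C | measured by = luminescence | evaluation = % activation versus median of IL-6-stimulated wells | control set = IL-6-only wells as 100% reference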
STAT1 inh – inhibitors of IFN-gamma induced STAT1 signaling. NIH 3T3 STAT1-luciferase reporter, luminescence. inhibition, % at 5.5 µM. 200,000 tested, 0.35% active;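 active means inhibition above a set limit, the mean inhibition across all tested compounds plus 3 SD, cut at about 34% in these data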;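 further: 0% = IFN-gamma with DMSO and 100% = IFN-gamma with 300 µM nifuroxazide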
STAT3 blocker – inhibitors of IL-6 induced STAT3 signaling | U3A cells, IL-6 STAT3-luciferase reporter, luminescence; host cell line lacks STAT1 | inhibition, % at 5.5 µM | 190,000 tested, 0.89% active;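 active means inhibition above the mean inhibition across all screened compounds plus 3 SD, cut at about 44% in these data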;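 further: 0% = DMSO only wells and 100% = 100 µM nifuroxazide control wells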
HSP90 refold inh – HSP90 refolding inhibition in rabbit reticulocyte lysate. 290,000 tested, 0.91% active. AID 1789. inhibition, % at 5.6 µM. luciferase refolding luminescence, 3 h;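 active means inhibition above the screen-wide mean plus 3 SD, computed separately per campaign, cut at about 16% in these data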;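 further: 0% = DMSO wells and 100% = 60 µM geldanamycin wells; inhibitors lower the luminescence because luciferase stays unfolded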
STAT3 act-2 – STAT3 activation, confirmation assay. shares compounds with STAT3 act-1. U3A STAT3-luciferase reporter, IL-6 potentiation, luminescence; U3A cells lack STAT1; 100 means same as IL-6 alone. potentiation (% of control), % at 5.7 µM. 1,200 tested, 64% active. AID 1267;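 active means percent activation of the STAT3 luciferase reporter above a set limit taken from the earlier primary screen, cut at about 130% in these data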;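 further: 0% = background signal of medium plus substrate and 100% = median of IL-6 with DMSO wells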
NFkB act 2 – activates NF-kappaB, counter-screen to STAT3 activators. shares compounds with STAT3 act-1. human cells, NF-kappaB reporter activation. activation (% of control), % at 5.7 µM. 1,200 tested, 11% active; in the data active means activation above about 120%;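 further: reporter induced by TNF-alpha stimulation; 100% = median of stimulated DMSO wells and 0% = no signal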
STAT1 act STAT3c – counter-screen for STAT3 activators: STAT1 activation. NIH 3T3 STAT1-luciferase reporter, IFN-gamma, luminescence. shares compounds with STAT3 act-1. 1,200 tested, 13% active. AID 1318. activation (% of control), % at 5.7 µM;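 active means activation above the solvent-only control well mean plus 3 SD, set per screening run, cut at about 120% in these data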;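 further: 100% = IFN-gamma with DMSO median signal so 100% means no change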
Numbers without * were called inactive. The list is not random: actives were taken first. Their share in the collection is about 2%.

Screening CCOCCCNC(=O)c1ccc2c(c1)N=C(CC)c1cc(Br)ccc1S2 returned STAT3 act-1 157*, STAT1 inh -19, STAT3 blocker -46, HSP90 refold inh 0, STAT3 act-2 122, NFkB act 2 160* and STAT1 act STAT3c 119.
Screening Cc1ccc(-c2nnn3c2nc(NCCc2ccc(S(N)(=O)=O)cc2)c2ccccc23)cc1 returned STAT3 act-1 123, STAT1 inh 4, STAT3 blocker -27 and HSP90 refold inh 0.
O=C(COc1ccc(Cl)cc1Cl)N1CCCN(C(=O)COc2ccc(Cl)cc2Cl)CC1 was read as STAT3 act-1 95, STAT1 inh 5, STAT3 blocker 13 and HSP90 refold inh -1.
`O=C(c1cc2c(s1)CCCC2)N1CCN(S(=O)(=O)c2ccccc2C(F)(F)F)CC1` gave STAT3 act-1 139*, STAT1 inh 0, STAT3 blocker -50, HSP90 refold inh 7, STAT3 act-2 116, NFkB act 2 108 and STAT1 act STAT3c 102.
For COc1ccc(C2c3[nH]c4ccccc4c3CCN2Cc2ccoc2)c(F)c1 (configuration not stated) the results were STAT3 act-1 118, STAT1 inh 1, STAT3 blocker -16 and HSP90 refold inh 3.
Screening CN(C)S(=O)(=O)N1CCN(CC(=O)Nc2ccc(Br)cc2)CC1 returned HSP90 refold inh -2.
For CCCn1c(C)cc(C(=O)COc2ccc(C)nc2[N+](=O)[O-])c1C the results were STAT3 act-1 86, STAT1 inh -1, STAT3 blocker 12 and HSP90 refold inh 2.
For C/C(=N\Nc1nc(C(C)(C)C)cs1)c1ccccc1 the results were HSP90 refold inh -6.
For CCOc1ccccc1C(=O)NN1C(=O)CCC1=O the results were STAT3 act-1 143*, STAT1 inh 3, STAT3 blocker -43, HSP90 refold inh 3, STAT3 act-2 155*, NFkB act 2 102 and STAT1 act STAT3c 107.
`Cn1c(=O)c(-c2ccccc2)nc2ccccc21` gave STAT3 act-1 141*, STAT1 inh -5, STAT3 blocker -47, HSP90 refold inh -3, STAT3 act-2 117, NFkB act 2 107 and STAT1 act STAT3c 103.
For COC(=O)c1ccccc1NC(=O)C(C)Oc1ccccc1 (configuration not stated) the results were STAT3 act-1 98, STAT1 inh 5, STAT3 blocker 7 and HSP90 refold inh 3.
`O=C(N/N=C/c1ccc(O)cc1)c1[nH]c2ccc(Br)cc2c1-c1ccccc1` gave STAT3 act-1 143*, STAT1 inh -8, STAT3 blocker -45, HSP90 refold inh -2, STAT3 act-2 112, NFkB act 2 165* and STAT1 act STAT3c 117.
Screening O=C(CCC(=O)c1ccccc1)NCc1ccccc1 returned HSP90 refold inh 2.
`O=C(Nc1nccs1)c1c(O)c2cccc3c2n(c1=O)CCC3` gave STAT3 act-1 154*, STAT1 inh 5, STAT3 blocker -63, HSP90 refold inh 2, STAT3 act-2 167*, NFkB act 2 99 and STAT1 act STAT3c 98.
CC(=O)Nc1ccc(S(=O)(=O)Nc2nc3ccccc3nc2Nc2ccc3ccccc3c2)cc1 was read as STAT3 act-1 152*, STAT1 inh 2, STAT3 blocker -56, HSP90 refold inh -6, STAT3 act-2 152*, NFkB act 2 117 and STAT1 act STAT3c 113.
Screening COc1cccc2cc(C(=O)OCc3ccccc3)c(=O)oc12 returned HSP90 refold inh -1.
For CC(C)c1nc2oc3ccccc3c(=O)c2c(=O)n1-c1ccccc1 the results were STAT3 act-1 159*, STAT1 inh -3, STAT3 blocker -73, HSP90 refold inh 0, STAT3 act-2 132, NFkB act 2 103 and STAT1 act STAT3c 113.
`Clc1ccc(/C=C\c2nccc3c2[nH]c2ccccc23)cc1` gave STAT3 act-1 148*, STAT1 inh -4, STAT3 blocker -59, HSP90 refold inh 1, STAT3 act-2 145*, NFkB act 2 108 and STAT1 act STAT3c 100.
